Measurements: ChEMBL document CHEMBL5653613 (Mol Cancer Ther, 2013)
Activity calls are given as the source filed them. The calls are words filed in the database; no cut-off is given here.

How the values were obtained:
[1] = Cmax in athymic mouse xenografted with human GTL-16 cells upto 50 mg/kg, po qd for 14 days consecutively; type: ADME, organism-based; details: in vivo, time 14 day
ZR-75-1 [2] = assay: Inhibition of clonogenic growth in human ZR-75-1 cells incubated for 10 days by Hema-3 staining based microscopy; type: functional, cell-based; details: dose 1-5 µmol/L, time 10.0 day
Summary of the method: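 Colonies were stained with Hema-3, photographed under a microscope with a CCD camera, counted in duplicate, and expressed as % of control. Results are shown from 1 of 2 experiments.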

ZR-75-1 [3] = assay: Cytotoxicity against human ZR-75-1 cells at 1 to 2.5 umol/L incubated for 72 hrs by MTS assay; type: functional, cell-based; details: dose 1-2.5 µmol/L
ZR-75-1 [4] = assay: Induction of apoptosis in human ZR-75-1 cells assessed as rate of apoptotic cell death at 5 umol/L by annexin V/PI staining based flow cytometry relative to control; type: functional; details: dose 5 µmol/L; at 5 µM
MCF7 [5] = assay: Induction of apoptosis in human MCF7 cells assessed as late cells at 5 umol/L incubated for 3 days by Annexin V/PI staining based flow cytometry (reference value: 1.4 %); type: functional; details: dose 5 µmol/L; time 3 day; at 5 µM
T47D [6] = assay: Induction of apoptosis in human T47D cells assessed as viable cells at 5 umol/L incubated for 3 days by Annexin V/PI staining based flow cytometry (reference value: 95.7 %); type: functional; details: 72 h, dose 5 µmol/L, time 3 day, read-out: Activity
T47D [7] = assay: Induction of apoptosis in human T47D cells assessed as late cells at 5 umol/L incubated for 3 days by Annexin V/PI staining based flow cytometry (reference value: 2.9 %); type: functional; details: dose 5 µmol/L; time 3 day; at 5 µM
ZR-75-1 [8] = assay: Induction of apoptosis in human ZR-75-1 cells assessed as viable cells at 5 umol/L incubated for 3 days by Annexin V/PI staining based flow cytometry (reference value: 95 %); type: functional; details: ZR-75-1, 72 h, dose 5 µmol/L, time 3 day, read-out: Activity
T47D [9] = assay: Induction of polyploidy in human T47D cells at 1 umol/L incubated for 72 hrs by microscopic analysis relative to control; type: functional; details: dose 1 µmol/L, at 1 µM
Summary of the method: (§1)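 Cells stained with Hema-3 and photographed under a light microscope with CCD camera. Polyploid cells scored as percent of the population.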

MCF7 [10] = assay: Induction of polyploidy in human MCF7 cells at 5 to 10 umol/L incubated for 72 hrs by microscopic analysis relative to control; type: functional; details: dose 5-10 µmol/L, at 5 to 10 µM; summary of the method: as §1
T47D [11] = assay: Induction of polyploidy in human T47D cell at 5 umol/L by microscopic analysis; type: functional, cell-based; details: dose 5.0 µmol/L, time 72.0 hrs, TDE = time-dependent effect
T47D [12] = assay: Induction of polyploidy in human T47D cells at 5 uM incubated for 72 hrs by microscopic analysis; type: functional, cell-based; summary of the method: as §1
MCF7 [13] = assay: Induction of polyploidy in human MCF7 cells assessed as cells with 2N chromosome contents at 5 uM incubated for 48 hrs by PI staining based flow cytometry (reference value: 52); type: functional
MCF7 [14] = assay: Induction of polyploidy in human MCF7 cells assessed as cells with 4N chromosome contents at 5 uM incubated for 48 hrs by PI staining based flow cytometry (reference value: 36); type: functional
MCF7 [15] = assay: Induction of polyploidy in human MCF7 cells assessed as cells with 2N chromosome contents at 5 uM incubated for 72 hrs by PI staining based flow cytometry (reference value: 52); type: functional
MCF7 [16] = assay: Induction of polyploidy in human MCF7 cells assessed as cells with 4N chromosome contents at 5 uM incubated for 72 hrs by PI staining based flow cytometry (reference value: 36); type: functional
T47D [17] = assay: Induction of polyploidy in human T47D cells assessed as cells with 8N chromosome contents at 5 uM incubated for 48 hrs by PI staining based flow cytometry (reference value: 0); type: functional
T47D [18] = assay: Induction of polyploidy in human T47D cells assessed as cells with 16N chromosome contents at 5 uM incubated for 48 hrs by PI staining based flow cytometry (reference value: 0); type: functional
T47D [19] = assay: Induction of polyploidy in human T47D cells assessed as cells with 8N chromosome contents at 5 uM incubated for 72 hrs by PI staining based flow cytometry (reference value: 0); type: functional
ZR-75-1 [20] = assay: Induction of polyploidy in human ZR-75-1 cells assessed as cells with 2N chromosome contents at 5 uM incubated for 24 hrs by PI staining based flow cytometry (reference value: 48); type: functional
ZR-75-1 [21] = assay: Induction of polyploidy in human ZR-75-1 cells assessed as cells with 4N chromosome contents at 5 uM incubated for 24 hrs by PI staining based flow cytometry (reference value: 35); type: functional
ZR-75-1 [22] = assay: Induction of polyploidy in human ZR-75-1 cells assessed as cells with 16N chromosome contents at 5 uM incubated for 24 hrs by PI staining based flow cytometry (reference value: 0); type: functional
ZR-75-1 [23] = assay: Induction of polyploidy in human ZR-75-1 cells assessed as cells with 4N chromosome contents at 5 uM incubated for 48 hrs by PI staining based flow cytometry (reference value: 35); type: functional
ZR-75-1 [24] = assay: Induction of polyploidy in human ZR-75-1 cells assessed as cells with 16N chromosome contents at 5 uM incubated for 48 hrs by PI staining based flow cytometry (reference value: 0); type: functional
ZR-75-1 [25] = assay: Induction of polyploidy in human ZR-75-1 cells assessed as cells with 8N chromosome contents at 5 uM incubated for 72 hrs by PI staining based flow cytometry (reference value: 0); type: functional
T47D [26] = assay: Disruption of microtubule dynamics in human T47D cells assessed as condensed irregular-shaped chromosomes at 5 umol/L incubated for 24 hrs by immunofluorescence staining based analysis; type: functional, cell-based; details: dose 5.0 µmol/L
Summary of the method: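 T-47D cells (1 × 10^6/dish) in RPMI-1640 with 5% FBS were treated with or without 5 µmol/L for 24, 48 and 72 h. Cells were fixed in cold acetone and stained with mouse anti-α-tubulin or anti-γ-tubulin, then an FITC anti-mouse IgG secondary, plus DAPI. Fluorescence microscopy, 200× magnification.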

T47D [27] = assay: Induction of cell cycle arrest at cytokinesis in human T47D cells at 5 umol/L preincubated for 24 hrs followed by extensive compound washout and subsequent culturing in compound-free media measured upto 120 mins by immunofluorescence staining based analysis; type: functional; details: dose 5.0 µmol/L
Summary of the method: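 T-47D cells were treated at 37°C with 5 µmol/L for 24 h, washed extensively, then cultured in DMEM with 10% FBS for 30, 60 and 120 min. α- and γ-tubulin were detected by immunofluorescence with DAPI, imaged at 400×. The control was a 24 h preincubation with 5 µmol/L RO-3306. One of 2 experiments.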

MCF7 [28] = assay: Downregulation of histone H3 expression in human MCF7 cells at 5 umol/L incubated upto 72 hrs by Western blot analysis; type: functional, cell-based; details: dose 5.0 µmol/L
Summary of the method: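 Cells were treated with 5 µmol/L for 0, 24, 48 and 72 h. Lysates were immunoblotted for AURK-B, phospho-Ser10 histone H3 and total histone H3, with β-actin reprobe as the loading control. Detection by enhanced chemiluminescence.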

[29] = Effect on doxorubicin resistance in human T47D cells with compound-induced polyploidy assessed as change in doxorubicin-induced cytotoxicity by measuring increase in doxorubicin IC50 at 5 umol/L preincubated for 72 hrs followed by compound washout and subsequent doxorubicin treatment for 72 hrs by MTS assay; type: functional, cell-based
T-47D (Homo sapiens) = assay: Disruption of microtubule dynamics in human T-47D cells at 5 umol/L incubated upto 72 hrs by immunofluorescence staining based analysis; details: dose 5.0 µmol/L

CCOc1ccn(-c2ccc(F)cc2)c(=O)c1C(=O)Nc1ccc(Oc2ccnc(N)c2Cl)c(F)c1 [BMS-777607]
Cmax [1]: 43.7 µM
inhibition (ZR-75-1 [2]): Dose-Dependent Effect
Activity (ZR-75-1 [3]): inactive
Activity (ZR-75-1 [4]): 9.7%
Activity (MCF7 [5]): 2%
viability at 5 µM (T47D [6]): 87.3%
Activity (T47D [7]): 8.1%
viability at 5 µM (ZR-75-1 [8]): 88.5%
Activity (T47D [9]): 14%
Activity (MCF7 [10]): 36%
Activity (T47D [11]): Tde
Activity (T47D [12]): Active
Activity (MCF7 [13]): 12
Activity (MCF7 [14]): 38
Activity (MCF7 [15]): 12
Activity (MCF7 [16]): 41
Activity (T47D [17]): 23
Activity (T47D [18]): 18.5
Activity (T47D [19]): 21
Activity (ZR-75-1 [20]): 15.5
Activity (ZR-75-1 [21]): 45.5
Activity (ZR-75-1 [22]): 5
Activity (ZR-75-1 [23]): 12
Activity (ZR-75-1 [24]): 32
Activity (ZR-75-1 [25]): 20
Activity (T47D [26]): Active
Activity (T47D [27]): Active
Activity (MCF7 [28]): inactive
IC50 [29]: 1420 nM
Activity (T-47D (Homo sapiens)): Active
